Active and inactive are the calls of the source. No cut-off for these calls is given here.

The subject of test [1] is Erythrocyte. Nature of the test: Induction of membrane modification in erythrocytes assessed as formation of echinocyte type 1 and discocyte shape change at 100 ug/mL after 48 hrs by phase contrast light microscopy. In kind it is functional, cell-based. In short, it runs like this:
(§1)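 Nonparasitized erythrocytes incubated with compound under the antiplasmodial culture conditions, without radiotracer. Controls held 0% or 0.5% DMSO and no compound. At 48 h, samples spread on slides, air-dried, methanol-fixed and Giemsa-stained for phase-contrast light microscopy. Dominant cell shapes scored by Bessis nomenclature; degree of lysis also graded.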

Test [2] relates to Erythrocyte. Nature of the test: Induction of membrane modification in erythrocytes assessed as formation of discocyte shape change at 50 ug/mL after 48 hrs by phase contrast light microscopy. In kind it is functional, cell-based. In outline:
as §1

The subject of test [3] is Erythrocyte. Nature of the test: Induction of membrane modification in erythrocytes assessed as formation of discocyte shape change at 25 ug/mL after 48 hrs by phase contrast light microscopy. It counts as functional, cell-based. In short, it runs like this: as §1
In test [4] the test system is Erythrocyte. Description: Induction of membrane modification in erythrocytes assessed as formation of discocyte shape change at 12.5 ug/mL after 48 hrs by phase contrast light microscopy. It counts as functional, cell-based. In outline:
as §1

Another test concerns Plasmodium falciparum. Nature of the test: Antiplasmodial activity against Plasmodium falciparum 3D7 by [3H]phenylalanine uptake. In kind it is functional, organism-based. The settings on record: 3D7, 48 h. In short, it runs like this:
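Asynchronous cultures of chloroquine-sensitive P. falciparum 3D7 in erythrocytes, initial parasitemia 1.5%. Compounds added from DMSO solutions, final DMSO up to 0.5% in growth medium. Growth indexed by [3H]phenylalanine incorporation. Inhibition curves from eight concentrations, each in triplicate, give IC50 (50% growth inhibition). Chloroquine diphosphate as positive reference.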

In test [5] the test system is Erythrocyte. Description: Induction of membrane modification in erythrocytes assessed as formation of echinocyte type 1 shape change at 100 ug/mL after 48 hrs by phase contrast light microscopy. It counts as functional, cell-based. In outline: as §1
For test [6], the system named is Erythrocyte. Description: Induction of membrane modification in erythrocytes assessed as formation of spheroechinocyte type 2 shape change at 100 ug/mL after 48 hrs by phase contrast light microscopy. It counts as functional, cell-based. In short, it runs like this: as §1
In test [7] the test system is Erythrocyte. Description: Induction of membrane modification in erythrocytes assessed as formation of spheroechinocyte type 1 and echinocyte type 3 shape change at 100 ug/mL after 48 hrs by phase contrast light microscopy. In kind it is functional, cell-based. The conditions noted are these: 50 ug/mL, in the assay text read “50 ug/mL” for “100 ug/mL”. In outline: as §1

The test system of test [8] is Erythrocyte. Description: Induction of membrane modification in erythrocytes assessed as formation of echinocyte type 3 shape change at 25 ug/mL after 48 hrs by phase contrast light microscopy. In kind it is functional, cell-based. In short, it runs like this:
as §1

In test [9] the test system is Erythrocyte. Description: Induction of membrane modification in erythrocytes assessed as formation of echinocyte type 1 shape change at 12.5 ug/mL after 48 hrs by phase contrast light microscopy. It counts as functional, cell-based. In outline: as §1
The test system of test [10] is Erythrocyte. Nature of the test: Induction of membrane modification in erythrocytes assessed as formation of stomatocyte type 2 shape change at 100 ug/mL after 48 hrs by phase contrast light microscopy. In kind it is functional, cell-based. In short, it runs like this:
as §1

Test [11] concerns Erythrocyte. Nature of the test: Induction of membrane modification in erythrocytes assessed as formation of echinocyte type 1 and discocyte shape change at 50 ug/mL after 48 hrs by phase contrast light microscopy. It counts as functional, cell-based. In outline: as §1
For test [12], the system named is Erythrocyte. Description: Induction of membrane modification in erythrocytes assessed as formation of stomatocyte type 3 and 2 shape change at 50 ug/mL after 48 hrs by phase contrast light microscopy. It counts as functional, cell-based. In short, it runs like this:
as §1

Test [13] deals with Erythrocyte. Nature of the test: Induction of membrane modification in erythrocytes assessed as formation of stomatocyte type 2 and discocyte shape change at 25 ug/mL after 48 hrs by phase contrast light microscopy. It counts as functional, cell-based. In outline:
as §1

In test [14] the test system is Erythrocyte. Nature of the test: Induction of membrane modification in erythrocytes assessed as formation of spherostomatocyte type 1 shape change at 100 ug/mL after 48 hrs by phase contrast light microscopy. In kind it is functional, cell-based. In short, it runs like this:
as §1

The test system of test [15] is Erythrocyte. Nature of the test: Induction of membrane modification in erythrocytes assessed as formation of stomatocyte type 1 and discocyte shape change at 50 ug/mL after 48 hrs by phase contrast light microscopy. In kind it is functional, cell-based. In outline: as §1
Test [16] deals with Erythrocyte. Nature of the test: Induction of membrane modification in erythrocytes assessed as formation of spherostomatocyte type 2 shape change at 100 ug/mL after 48 hrs by phase contrast light microscopy. In kind it is functional, cell-based. In outline: as §1
The subject of test [17] is Erythrocyte. Nature of the test: Induction of membrane modification in erythrocytes assessed as formation of spherostomatocyte type 1 shape change at 50 ug/mL after 48 hrs by phase contrast light microscopy. In kind it is functional, cell-based. In outline:
as §1

The test system of test [18] is Erythrocyte. Description: Induction of membrane modification in erythrocytes assessed as formation of stomatocyte type 2 and 1 shape change at 25 ug/mL after 48 hrs by phase contrast light microscopy. In kind it is functional, cell-based. In short, it runs like this: as §1
Test [19] relates to Erythrocyte. Description: Induction of membrane modification in erythrocytes assessed as formation of echinocyte type 3 shape change at 100 ug/mL after 48 hrs by phase contrast light microscopy. It counts as functional, cell-based. In outline:
as §1

Test [20] deals with Erythrocyte. Nature of the test: Induction of membrane modification in erythrocytes assessed as formation of echinocyte type 3 shape change at 50 ug/mL after 48 hrs by phase contrast light microscopy. It counts as functional, cell-based. In short, it runs like this:
as §1

In test [21] the test system is Erythrocyte. Nature of the test: Induction of membrane modification in erythrocytes assessed as formation of echinocyte type 2 shape change at 25 ug/mL after 48 hrs by phase contrast light microscopy. In kind it is functional, cell-based. In outline:
as §1

Regarding `C=C1CC[C@@H]2[C@](C)(CCC[C@]2(C)C(=O)O)[C@H]1CCC1=CC(O)OC1=O` (stereo not given in full), the outcome in the test with Erythrocyte [1], in the test on Erythrocyte [2], in the test with Erythrocyte [3] and in the test with Erythrocyte [4] was Active. Half-maximal inhibition in the test on Plasmodium falciparum (IC50) required 145 µM.
For the compound `C=C[C@@]1(C)CC[C@H]2[C@@](O)(CC[C@H]3C(C)(C)[C@@H](O)CC[C@@]32C)C1`, the result with Erythrocyte [5], in the test on Erythrocyte [2], in the test on Erythrocyte [3] and in the test on Erythrocyte [4] was Active. For the same compound, the midpoint of inhibition in the test on Plasmodium falciparum, the IC50, lay at 80.9 µM.
With `C=C[C@]1(C)C=C2CC[C@H]3[C@](C)(CO)[C@@H](O)CC[C@]3(C)[C@H]2CC1` [SANDARACOPIMARADIENEDIOL], the outcome in the test on Erythrocyte [6], in the test with Erythrocyte [7], in the test with Erythrocyte [8] and in the test with Erythrocyte [9] was Active. Moreover, the IC50 – broadly, the concentration that gives 50% inhibition – with Plasmodium falciparum was determined as 93.3 µM.
As to `C=C1CC[C@@H]2[C@](C)(CCC[C@]2(C)C(=O)O)[C@H]1CCC1=CCOC1=O` [PINUSOLIDIC ACID], the result in the test on Erythrocyte [10], in the test with Erythrocyte [11], in the test on Erythrocyte [3] and with Erythrocyte [4] was Active. The IC50 with Plasmodium falciparum was found to be 164 µM.
In the case of `C=C1CC[C@@H]2[C@](C)(CCC[C@]2(C)C(=O)OC)[C@H]1CCC1=CCOC1=O` [PINUSOLIDE], the outcome in the test with Erythrocyte [12], in the test with Erythrocyte [13], in the test with Erythrocyte [4] and in the test on Erythrocyte [14] was Active. The compound also displayed an IC50 in the test with Plasmodium falciparum of 53.4 µM.
On to `C=C1CC[C@@H]2[C@](C)(CCC[C@]2(C)C(=O)O)[C@H]1CCc1ccoc1` [LAMBERTIAINC ACID], for which the outcome with Erythrocyte [10], in the test on Erythrocyte [15], with Erythrocyte [3] and in the test with Erythrocyte [4] was Active. The compound further came in with an IC50 with Plasmodium falciparum of 130 µM.
Regarding `CC1(C)CCC[C@@]2(C)[C@H]1CC[C@@]1(CO1)[C@@H]2C/C=C(/C=O)CC=O` [AFRAMODIAL], the outcome in the test with Erythrocyte [16], in the test on Erythrocyte [17], with Erythrocyte [18] and in the test with Erythrocyte [4] was Active. This compound also showed an IC50 in the test on Plasmodium falciparum of 76.3 µM.
For the compound `C=C1CC[C@@H]2[C@](C)(CCC[C@]2(C)C(=O)O)[C@H]1CCC1=CC(=O)OC1O` (stereo not given in full), the outcome with Erythrocyte [1], in the test on Erythrocyte [11], in the test on Erythrocyte [3] and with Erythrocyte [4] was Active. In addition, 84.1 µM corresponded to half-maximal inhibition with Plasmodium falciparum (IC50).
Regarding `C=C1CC[C@@H]2[C@](C)(CCC[C@]2(C)C(=O)O)[C@H]1CC/C(C)=C/CO` [ISOCUPRESSIC ACID], the result in the test on Erythrocyte [10], with Erythrocyte [2], in the test on Erythrocyte [3] and with Erythrocyte [4] was Active. The compound also came in with an IC50 in the test on Plasmodium falciparum of 104 µM.
Consider `C=C[C@@]1(C)CCC2=C(CC[C@H]3C(C)(C)[C@@H](O)CC[C@]23C)C1`, for which the outcome in the test on Erythrocyte [19], in the test with Erythrocyte [20], in the test on Erythrocyte [21] and in the test with Erythrocyte [9] was Active. Moreover, the IC50 with Plasmodium falciparum turned out to be 24.6 µM.

The record behind these values is ChEMBL document CHEMBL1151174, “Labdanes and isopimaranes from Platycladus orientalis and their effects on erythrocyte membrane and on Plasmodium falciparum growth in the erythrocyte host cells” (J Nat Prod, 2004).
